Laboratory results reported in ChEMBL document CHEMBL4321823, “Benzyl Phenylsemicarbazides: A Chemistry-Driven Approach Leading to G Protein-Biased Dopamine D4 Receptor Agonists with High Subtype Selectivity” (J Med Chem, 2019).

How the values were obtained:
Format in all cases: cell-based
D(2) dopamine receptor [1] = biological target: T1, D(2) dopamine receptor (Homo sapiens, UniProt P14416); assay: Displacement of [3H] Spiperone from human D2L receptor expressed in CHO cells by competitive radioligand binding assay
T1 sequence (P14416 whole entry): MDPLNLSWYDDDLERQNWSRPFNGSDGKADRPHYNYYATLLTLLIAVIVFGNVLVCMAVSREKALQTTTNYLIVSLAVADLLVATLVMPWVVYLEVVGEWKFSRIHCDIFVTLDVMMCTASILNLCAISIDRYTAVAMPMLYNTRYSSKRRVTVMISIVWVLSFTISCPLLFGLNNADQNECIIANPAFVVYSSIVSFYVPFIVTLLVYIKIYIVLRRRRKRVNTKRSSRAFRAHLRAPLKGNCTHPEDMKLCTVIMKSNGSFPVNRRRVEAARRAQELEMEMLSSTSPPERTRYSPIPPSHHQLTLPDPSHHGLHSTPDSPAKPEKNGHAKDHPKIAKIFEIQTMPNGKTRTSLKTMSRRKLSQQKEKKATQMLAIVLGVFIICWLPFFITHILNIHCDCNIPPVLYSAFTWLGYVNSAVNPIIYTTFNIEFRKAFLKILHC

D(2) dopamine receptor [2] = biological target: T1, D(2) dopamine receptor; assay: Displacement of [3H] Spiperone from human D2S receptor expressed in CHO cells by competitive radioligand binding assay
D(3) dopamine receptor = D(3) dopamine receptor (Homo sapiens, UniProt P35462); assay: Displacement of [3H] Spiperone from human D3 receptor expressed in CHO cells by competitive radioligand binding assay
Sequence of D(3) dopamine receptor (P35462 whole entry): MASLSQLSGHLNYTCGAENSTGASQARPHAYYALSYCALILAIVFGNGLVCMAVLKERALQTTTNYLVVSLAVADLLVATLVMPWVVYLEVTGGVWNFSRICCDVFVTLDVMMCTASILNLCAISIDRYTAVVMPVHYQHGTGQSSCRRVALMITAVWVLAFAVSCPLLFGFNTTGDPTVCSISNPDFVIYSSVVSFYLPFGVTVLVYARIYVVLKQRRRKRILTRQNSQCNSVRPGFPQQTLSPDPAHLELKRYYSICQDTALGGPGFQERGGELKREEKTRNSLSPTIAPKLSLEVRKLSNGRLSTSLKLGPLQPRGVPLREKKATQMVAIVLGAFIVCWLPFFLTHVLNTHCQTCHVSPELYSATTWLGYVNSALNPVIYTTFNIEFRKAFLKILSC

D(4) dopamine receptor = biological target: T2, D(4) dopamine receptor (Homo sapiens, UniProt P21917); assay: Displacement of [3H] Spiperone from human D4.4 receptor expressed in CHO cells by competitive radioligand binding assay
T2 sequence (P21917 whole entry): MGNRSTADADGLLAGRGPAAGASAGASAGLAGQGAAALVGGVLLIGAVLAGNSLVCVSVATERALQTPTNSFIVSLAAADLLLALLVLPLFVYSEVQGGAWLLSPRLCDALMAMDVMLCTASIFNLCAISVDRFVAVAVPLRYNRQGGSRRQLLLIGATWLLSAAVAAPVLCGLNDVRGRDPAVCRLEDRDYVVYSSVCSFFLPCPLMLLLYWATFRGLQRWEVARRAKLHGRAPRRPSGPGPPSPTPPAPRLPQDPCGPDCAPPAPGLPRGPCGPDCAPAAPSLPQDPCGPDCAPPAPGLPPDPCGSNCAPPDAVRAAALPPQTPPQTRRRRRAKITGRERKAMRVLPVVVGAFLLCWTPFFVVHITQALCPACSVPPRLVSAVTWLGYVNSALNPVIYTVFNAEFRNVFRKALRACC

Homo sapiens [3] = species on record: Homo sapiens; assay: Selectivity index, ratio of Ki for displacement of [3H] Spiperone from human D2L receptor expressed in CHO cells to Ki for displacement of [3H] Spiperone from human D4.4 receptor expressed in CHO cells
In short: (§1)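 Competition binding against [3H]spiperone on membranes of CHO cells stably expressing cloned human D2L, D2S, D3 or D4.4 receptors. Ki from monophasic curve fits; mean ± SEM of three to seven experiments, each in triplicate. Selectivity calculated as Ki(D2L, D2S or D3) divided by Ki(D4.4).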

Homo sapiens [4] = species on record: Homo sapiens; assay: Selectivity index, ratio of Ki for displacement of [3H] Spiperone from human D2S receptor expressed in CHO cells to Ki for displacement of [3H] Spiperone from human D4.4 receptor expressed in CHO cells; in short: as §1
Homo sapiens [5] = species on record: Homo sapiens; assay: Selectivity index, ratio of Ki for displacement of [3H] Spiperone from human D3 receptor expressed in CHO cells to Ki for displacement of [3H] Spiperone from human D4.4 receptor expressed in CHO cells; in short: as §1

| SMILES | Ki (D(2) dopamine receptor [1]) | Ki (D(2) dopamine receptor [2]) | Ki (D(3) dopamine receptor) | Ki (D(4) dopamine receptor) | Ratio Ki (Homo sapiens [3]) | Ratio Ki (Homo sapiens [4]) | Ratio Ki (Homo sapiens [5]) |
| --- | --- | --- | --- | --- | --- | --- | --- |
| COc1ccccc1N1CCN(CCCNC(=O)NN(Cc2cccc(F)c2)c2ccc(F)cc2)CC1 | 73 nM | 46 nM | 88 nM | 3.8 nM | 19 | 12 | 23 |
| COc1ccccc1N1CCN(CCCNC(=O)NN(Cc2ccc(-c3ccccc3)cc2)c2ccc(F)cc2)CC1 | 140 nM | 42 nM | 110 nM | 5.9 nM | 24 | 7.1 | 19 |
| O=C(NCCCN1CCN(c2ccc(Cl)cc2)CC1)NN(Cc1ccccc1)c1ccccc1 | 640 nM | 410 nM | 1100 nM | 9.7 nM | 66 | 42 | 110 |
| O=C(NCCCN1CCN(c2ncccn2)CC1)NN(Cc1ccccc1)c1ccccc1 | 580 nM | 440 nM | 2000 nM | 18 nM | 32 | 24 | 110 |
| COc1ccccc1N1CCN(CCCNC(=O)NN(Cc2ccccc2)c2ccc(Cl)cc2Cl)CC1 | 35 nM | 24 nM | 61 nM | 15 nM | 2.3 | 1.6 | 4 |
| COc1ccc(N(Cc2ccccc2F)NC(=O)NCCCN2CCN(c3ccccc3OC)CC2)cc1 | 42 nM | 19 nM | 76 nM | 2.6 nM | 16 | 7.3 | 29 |
| Cc1cccc(C(=O)NCN2CCN(c3ccccc3C#N)CC2)c1 [PD-168,077] | 2300 nM | 1100 nM | 4700 nM |  |  |  |  |
| COc1cccc(CN(NC(=O)NCCCN2CCN(c3ccccc3OC)CC2)c2ccc(F)cc2)c1 | 110 nM | 62 nM | 150 nM | 5.9 nM | 19 | 11 | 25 |
| O=C(NCCCN1CCN(c2ncccn2)CC1)NN(Cc1ccc(F)cc1)c1ccccc1 | 430 nM | 310 nM | 1900 nM | 19 nM | 23 | 16 | 100 |
| O=C(NCCCN1CCN(c2ccc(Br)cc2)CC1)NN(Cc1ccc(F)cc1)c1ccccc1 | 790 nM | 620 nM | 1400 nM | 46 nM | 17 | 13 | 30 |
| COc1ccccc1N1CCN(CCNC(=O)NN(Cc2ccccc2)c2ccc(F)cc2)CC1 | 100 nM | 71 nM | 700 nM | 9 nM | 11 | 7.9 | 78 |
| COc1ccccc1N1CCN(CCCNC(=O)NN(Cc2ccccc2F)c2ccc(Cl)cc2)CC1 | 41 nM | 26 nM | 95 nM | 2.6 nM | 16 | 10 | 36 |
| COc1ccc(N(Cc2ccc(C#N)cc2)NC(=O)NCCCN2CCN(c3ccccc3OC)CC2)cc1 | 250 nM | 110 nM | 220 nM | 16 nM | 16 | 6.9 | 14 |
| COc1ccc(N(Cc2cccc(OC)c2)NC(=O)NCCCN2CCN(c3ccccc3OC)CC2)cc1 | 150 nM | 110 nM | 320 nM | 33 nM | 4.5 | 3.3 | 9.7 |
| COc1ccc(N(Cc2cccc(F)c2)NC(=O)NCCCN2CCN(c3ccccc3OC)CC2)cc1 | 59 nM | 35 nM | 86 nM | 6.2 nM | 10 | 5.6 | 14 |
| C=C(C)CN(NC(=O)NCCCN1CCN(c2ccccc2OC)CC1)c1ccc(OC)cc1 | 210 nM | 300 nM | 860 nM | 64 nM | 3.3 | 4.7 | 13 |
| O=C(NCCN1CCN(c2ccc(Br)cc2)CC1)NN(Cc1ccccc1)c1ccccc1 | 390 nM | 430 nM | 1800 nM | 28 nM | 14 | 15 | 64 |
| C=CCN(NC(=O)NCCCN1CCN(c2ccccc2OC)CC1)c1ccc(OC)cc1 | 180 nM | 340 nM | 660 nM | 61 nM | 3 | 5.6 | 11 |

| SMILES | Ki (D(2) dopamine receptor [1]) | Ki (D(2) dopamine receptor [2]) | Ki (D(3) dopamine receptor) | Ki (D(4) dopamine receptor) | Ratio Ki (Homo sapiens [3]) | Ratio Ki (Homo sapiens [4]) | Ratio Ki (Homo sapiens [5]) |
| --- | --- | --- | --- | --- | --- | --- | --- |
| COc1ccccc1N1CCN(CCCNC(=O)NN(Cc2ccccc2)c2ccc(Cl)cc2)CC1 | 32 nM | 23 nM | 130 nM | 2.9 nM | 11 | 7.9 | 45 |
| O=C(NCCN1CCN(c2ccc(I)cc2)CC1)NN(Cc1ccccc1)c1ccccc1 | 490 nM | 510 nM | 1800 nM | 44 nM | 11 | 12 | 38 |
| COc1ccccc1N1CCN(CCCNC(=O)NN(Cc2ccccc2F)c2ccc(Br)cc2)CC1 | 45 nM | 22 nM | 92 nM | 3.3 nM | 14 | 6.7 | 28 |
| COc1ccccc1N1CCN(CCCNC(=O)NN(Cc2ccc(C#N)cc2)c2ccc(Cl)cc2Cl)CC1 | 150 nM | 94 nM | 280 nM | 12 nM | 13 | 7.8 | 23 |
| COc1ccc(N(Cc2ccc(F)cc2)NC(=O)NCCCN2CCN(c3ccccc3OC)CC2)cc1 | 160 nM | 110 nM | 400 nM | 2.9 nM | 55 | 38 | 140 |
| COc1ccccc1N1CCN(CCCNC(=O)NN(Cc2ccccc2F)c2ccc(F)cc2)CC1 | 92 nM | 47 nM | 160 nM | 3.6 nM | 26 | 13 | 44 |
| COc1ccccc1N1CCN(CCCNC(=O)/N=N/c2ccc(F)cc2)CC1 | 110 nM | 51 nM | 140 nM | 20 nM | 5.5 | 2.6 | 7 |
| COc1ccccc1N1CCN(CCCNC(=O)NN(Cc2ccc(C#N)cc2)c2ccc(F)cc2)CC1 | 210 nM | 120 nM | 640 nM | 15 nM | 14 | 8 | 43 |
| COc1ccc(N(Cc2ccccc2)NC(=O)NCCCN2CCN(c3ccccc3OC)CC2)cc1 | 45 nM | 19 nM | 120 nM | 1.7 nM | 26 | 11 | 71 |
| COc1ccccc1N1CCN(CCNC(=O)/N=N/c2ccc(F)cc2)CC1 | 270 nM | 140 nM | 120 nM | 36 nM | 7.5 | 3.9 | 3.3 |
| O=C(NCCCN1CCN(c2ccc(Cl)cc2)CC1)NN(Cc1ccc(F)cc1)c1ccccc1 | 500 nM | 380 nM | 850 nM | 17 nM | 29 | 22 | 50 |
| COc1ccccc1N1CCN(CCCCNC(=O)/N=N/c2ccc(F)cc2)CC1 |  |  | 3.1 nM |  | 0.4 | 0.36 | 0.033 |
| COc1ccccc1N1CCN(CCCNC(=O)NN(Cc2ccccc2)c2ccc(Br)cc2)CC1 | 55 nM | 34 nM | 130 nM | 3.4 nM | 16 | 10 | 38 |
| COc1ccccc1N1CCN(CCCNC(=O)NN(Cc2ccc(F)cc2)c2ccc(F)cc2)CC1 | 77 nM | 30 nM | 85 nM | 4.6 nM | 17 | 6.5 | 18 |
| O=C(NCCCN1CCN(c2ccc(Br)cc2)CC1)NN(Cc1ccccc1)c1ccccc1 |  |  | 1500 nM | 14 nM |  |  |  |
| COc1ccccc1N1CCN(CCCCNC(=O)NN(Cc2ccccc2)c2ccc(F)cc2)CC1 | 160 nM | 94 nM | 76 nM | 4.4 nM | 36 | 21 | 17 |
| O=C(NCCCN1CCN(c2ccc(I)cc2)CC1)NN(Cc1ccccc1)c1ccccc1 | 690 nM | 670 nM | 1300 nM | 21 nM | 33 | 32 | 62 |
